By inhibition is commonly meant the relative decrease from the control value, in per cent.

One data set has as its target Aβ42 (Homo sapiens, UniProt P05067). The experiment in a line: Thioflavin-T fluorescence assay, inhibition of Aβ42 aggregation. The format is biochemical. The following applies: 24 h, read-out: % inhibition of Aβ42 aggregation (ThT fluorescence), test peptide 10 μM (1:5), Aβ42 2 μM, co-incubated 24 h at 37 °C, λex 440 nm, λem 485 nm, mean of triplicate.
For another data set, the system named is PC-12 cells. The experiment in a line: Cytotoxicity studies, MTT assay. The format is cell-based, rat. The conditions noted are these: highest tested concentration 20 μM, 6 h, MTT OD570, triplicate. The essentials: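 PC-12 cells were exposed to the test peptide alone at the stated dose for 6 h, with no Aβ added, and viability was read by MTT assay. Untreated cells were set as 100% (positive control). Samples were run in triplicate in three individual experiments and the readings were averaged (<5% variation).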
On the technique in general: Formazan colour is commonly taken as a measure of viable cells.

The next data set concerns the target preformed Aβ42 fibrils (Homo sapiens, UniProt P05067). The experiment in a line: Thioflavin-T assay, deformation of preformed Aβ42 fibrils. The format is biochemical. The conditions noted are these: 24 h, Aβ42 2 μM pre-aggregated 24 h.

Molecules are shown by their SMILES. Where a SMILES comes first, the peptide text is derived from it. [ ]: non-standard residue; d: D form. Nva = CCC[C@H](N)C(=O)O; Aib = CC(C)(N)C(=O)O

preformed Aβ42 fibrils, sequence (P05067 672-713): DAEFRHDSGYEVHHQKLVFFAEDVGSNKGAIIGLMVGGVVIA
Aβ42, sequence (P05067 672-713): as above

For `CC[C@H](C)[C@H](NC(=O)[C@@H](NC(=O)[C@@H](N)C(C)C)C(C)C)C(=O)N[C@H](C(N)=O)C(C)C` [15d, Val-Val-Ile-Val-NH2] (H-VVIV-NH2), the inhibition at 10 µM at Aβ42 was determined as 11%.

For the molecule `CC[C@@H](C)[C@@H](NC(=O)[C@@H](NC(=O)[C@@H](N)C(C)C)C(C)C)C(=O)N[C@@H](C)C(N)=O` [14a, Val-Val-D-Ile-Ala-NH2] (H-VV[dI]A-NH2), on Aβ42, the inhibition at 10 µM turned out to be 21.8%.

For the molecule `CC[C@H](C)[C@H](NC(=O)[C@@H](NC(=O)[C@@H](N)C(C)C)C(C)C)C(=O)N[C@@H](CC(C)C)C(N)=O` [15e, Val-Val-Ile-Leu-NH2] (H-VVIL-NH2), the inhibition at 10 µM on Aβ42 amounted to 31.2%.

With `CCC[C@H](N)C(=O)N[C@H](C(=O)N[C@H](C(=O)N[C@@H](C)C(N)=O)[C@@H](C)CC)C(C)C` [12e, Nva-Val-Ile-Ala-NH2] (H-[Nva]VIA-NH2), the inhibition at 10 µM on Aβ42 was determined as 70.3%.

Take `CC[C@H](C)[C@H](NC(=O)[C@@H](NC(=O)[C@H](N)Cc1ccccc1)C(C)C)C(=O)N[C@@H](C)C(N)=O` [12c, D-Phe-Val-Ile-Ala-NH2] (H-[dF]VIA-NH2): in the data set with PC-12 cells, the “cytotoxicity, % viable PC-12 cells” value is “negligible cytotoxicity”. Besides, the results for the “% Deformation of preformed Aβ42 fibrils” value on preformed Aβ42 fibrils (test peptide 0.5 μM (1:0.1)), at preformed Aβ42 fibrils (test peptide 1 μM (1:0.5)) and at preformed Aβ42 fibrils (test peptide 2 μM (1:1)) were 33.7%, 34.9% and 57.5%, respectively.

`CC[C@H](C)[C@H](NC(=O)[C@@H](NC(=O)[C@@H](N)Cc1ccccc1)C(C)C)C(=O)N[C@@H](C)C(N)=O` [12b, Phe-Val-Ile-Ala-NH2] (H-FVIA-NH2): on Aβ42, the inhibition at 10 µM stood at 77.6%.

For `CC[C@H](C)[C@H](NC(=O)C(C)(C)NC(=O)[C@@H](N)C(C)C)C(=O)N[C@@H](C)C(N)=O` [13d, Val-Aib-Ile-Ala-NH2] (H-V[Aib]IA-NH2), the inhibition at 10 µM on Aβ42 is 45.3%.

As to `CC[C@H](C)[C@H](NC(=O)[C@@H](NC(=O)[C@@H](N)C(C)C)C(C)C)C(=O)NC(C)(C)C(N)=O` [15b, Val-Val-Ile-Aib-NH2] (H-VVI[Aib]-NH2), the inhibition at 10 µM on Aβ42 stood at 35.1%.

In the case of `CC(C)C[C@H](NC(=O)[C@@H](NC(=O)[C@@H](N)C(C)C)C(C)C)C(=O)N[C@@H](C)C(N)=O` [14b, Val-Val-Leu-Ala-NH2] (H-VVLA-NH2), on Aβ42, the inhibition at 10 µM was determined as 0%.

On to `CC[C@H](C)[C@H](NC(=O)[C@@H](NC(=O)[C@@H](N)C(C)C)C(C)C)C(=O)N[C@H](C)C(N)=O` [15a, Val-Val-Ile-D-Ala-NH2] (H-VVI[dA]-NH2), for which the inhibition at 10 µM at Aβ42 came out at 23.2%.

Turning to `CC[C@@H](C)[C@@H](NC(=O)[C@@H](N)C(C)C)C(=O)N[C@H](C(=O)N[C@@H](C)C(N)=O)[C@@H](C)CC` [13b, Val-D-Ile-Ile-Ala-NH2] (H-V[dI]IA-NH2), the inhibition at 10 µM at Aβ42 worked out at 49.4%.

Consider `CC[C@H](C)[C@H](NC(=O)[C@@H](NC(=O)[C@H]1CCCN1)C(C)C)C(=O)N[C@@H](C)C(N)=O` [12d, D -Pro-Val-Ile-Ala-NH2] (H-[dP]VIA-NH2), for which, on Aβ42, the inhibition at 10 µM was found to be 39.8%.

Consider `CC[C@H](C)[C@H](NC(=O)[C@H](NC(=O)[C@@H](N)C(C)C)C(C)C)C(=O)N[C@@H](C)C(N)=O` [13a, Val-D-Val-Ile-Ala-NH2] (H-V[dV]IA-NH2), for which the inhibition at 10 µM on Aβ42 is 15.7%.

For the molecule `CC[C@H](C)[C@H](NC(=O)[C@@H](NC(=O)[C@H](N)C(C)C)C(C)C)C(=O)N[C@@H](C)C(N)=O` [12a, D -Val-Val-Ile-Ala-NH2] (H-[dV]VIA-NH2), the inhibition at 10 µM at Aβ42 was 82.1%.

With `CC[C@H](C)[C@H](NC(=O)[C@@H]1CCCN1C(=O)[C@@H]1CCCN1)C(=O)N[C@@H](C)C(N)=O` [16a, Pro-Pro-Ile-Ala-NH2] (H-PPIA-NH2), the inhibition at 10 µM at Aβ42 is 14.2%.

Values taken from article PMC9055537 (RSC Advances, 2020).
